# Pf Dd2 inh: inhibitors of Plasmodium falciparum Dd2 growth | P. falciparum Dd2 growth, SYBR Green, 72 h; active compounds read low | activity change, % at 10 µM | actives 2.3% (n = 94,000); in the data active means activity change below about -80%
# GASC1 inh: KDM4C (human) demethylase inhibition; inhibition, % at 12.5 µM; actives 0.15% (n = 96,000); GST-KDM4C 2-372, H3K9me3 peptide, LANCE TR-FRET; AID 720574;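 active means mean replicate inhibition above about 25%, with at least 55% of replicates also reaching it, limit read from the data, passing the limit was not always enough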
#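 Material: N-terminal GST-fused human GASC-1 (KDM4C) fragment, residues 2-372. Input: 10 nM enzyme. Incubation: enzyme reaction 30 min, then detection 60 min, both room temperature. Doses: one test concentration per compound. Read-out basis: inhibition from TR-FRET ratio decrease. Detection: LANCE TR-FRET, excitation 340 nm, emissions 618 and 671 nm.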
# IDH1 mut inh: IDH1 R132H (human) inhibition; AID 624101; O75874; IDH1 R132H reductase, diaphorase/resazurin fluorescence, 60 min; inhibition, % at 10 µM; actives 0.18% (n = 70,000); in the data active means inhibition above about 34%;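 further: 0% = DMSO and 100% = no enzyme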
# Target sequence (O75874 whole entry R132H): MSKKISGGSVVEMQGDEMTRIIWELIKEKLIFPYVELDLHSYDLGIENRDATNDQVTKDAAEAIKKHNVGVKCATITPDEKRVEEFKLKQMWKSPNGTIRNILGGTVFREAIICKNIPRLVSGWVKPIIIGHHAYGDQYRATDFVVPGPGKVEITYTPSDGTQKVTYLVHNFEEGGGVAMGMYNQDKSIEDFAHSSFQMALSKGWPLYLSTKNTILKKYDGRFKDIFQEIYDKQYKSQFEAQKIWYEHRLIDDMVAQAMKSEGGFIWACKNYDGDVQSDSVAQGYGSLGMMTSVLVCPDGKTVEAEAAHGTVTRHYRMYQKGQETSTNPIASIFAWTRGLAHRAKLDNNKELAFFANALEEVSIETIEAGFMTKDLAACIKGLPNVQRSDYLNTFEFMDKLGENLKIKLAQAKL
# An asterisk follows results filed as active; nt = not tested or not shown. The sample as a whole holds a higher share of hits than the screen did.
SMILES,Pf Dd2 inh,GASC1 inh,IDH1 mut inh
Cc1cc(N)n(-c2ccc(Oc3ccccc3)cc2S(=O)(=O)O)n1,nt,nt,-0.6
C[C@@H]1CCCCO[C@H](CN(C)C(=O)Nc2ccc(F)cc2)[C@@H](C)CN([C@@H](C)CO)C(=O)c2cc(NS(C)(=O)=O)ccc2O1,-14.4,-0.1,0.7
C/C=C/c1ccc([C@H]2[C@@H](CO)N(CC3CCCC3)C23CN(C(=O)CC2CC2)C3)cc1,-86.7*,-1.3,nt
CN(C)CCCNC(=O)[C@@H]1[C@@H](CO)[C@@H]2Cn3c(ccc(-c4ccccc4)c3=O)[C@H]1N2C,9.3,2.3,nt
C[C@@H]1CCCCO[C@@H](CN(C)S(=O)(=O)c2ccc(Cl)cc2)[C@H](C)CN([C@@H](C)CO)C(=O)c2cc(NC(=O)C3CCCCC3)ccc2O1,-72.8,16.4,0.6
COc1ccc2c3c([nH]c2c1)[C@@H](CO)N(Cc1ccc(Cl)cc1)CC31CCN(Cc2ccccc2)CC1,-79.6,0.5,nt
CC(=O)N1[C@@H]2c3ccc(-c4cncnc4)c(=O)n3C[C@H]1[C@H](CO)[C@H]2C(=O)NC1Cc2ccccc2C1,13.3,-3.7,nt
CC(C)CC#Cc1ccc([C@@H]2[C@H](CO)N3C(=O)CN(C(=O)c4cnccn4)C[C@@H]23)cc1,-1.7,-0.8,nt
C[C@@H]1CN([C@H](C)CO)C(=O)c2cc(NC(=O)NC3CCCCC3)ccc2O[C@@H](C)CCCCO[C@@H]1CN(C)S(=O)(=O)c1ccc(F)cc1,-84.1*,0.2,nt
COc1ccc(S(=O)(=O)N(C)C[C@@H]2OCCCC[C@H](C)Oc3ccc(NC(=O)Nc4ccc(F)cc4)cc3C(=O)N([C@@H](C)CO)C[C@H]2C)cc1,-67.2,-1.5,nt
COc1ccc2c3c(n(C)c2c1)[C@@H](CO)N(C(=O)C1CCCC1)CC31CCN(C(=O)Nc2cccc(F)c2)CC1,-91.0*,-1.9,nt
C[C@@H]1CN([C@@H](C)CO)C(=O)c2cc(NC(=O)C3CCCCC3)ccc2O[C@@H](C)CCCCO[C@H]1CN(C)C(=O)Nc1cccc2ccccc12,-78.0,-4.4,-0.2
C[C@@H]1CCCCO[C@H](CN(C)S(=O)(=O)c2cccs2)[C@H](C)CN([C@@H](C)CO)C(=O)c2cc(NC(=O)Nc3cccc4ccccc34)ccc2O1,-54.3,-1.0,1.7
C[C@@H]1CCCCO[C@H](CN(C)CC2CCCCC2)[C@H](C)CN([C@@H](C)CO)C(=O)c2cc(NC(=O)NC3CCCCC3)ccc2O1,-53.2,10.9,1.5
COc1ccc(C(=O)Nc2ccc3c(c2)C(=O)N(C)C[C@@H](OC)[C@@H](C)CN(C(C)=O)[C@H](C)CO3)cc1,-4.9,0.5,-0.1
C[C@H]1CCCCO[C@H](CN(C)C(=O)Nc2ccc(C(F)(F)F)cc2)[C@@H](C)CN([C@@H](C)CO)C(=O)c2cc(NC(=O)Nc3cccc4ccccc34)ccc2O1,-82.8*,-1.8,nt
N#C[C@H]1[C@H](c2ccc(C#CC3CC3)cc2)[C@@H](CO)N1S(=O)(=O)c1ccccc1,-57.8,0.3,nt
Cc1ccc(S(=O)(=O)N(C)C[C@@H]2Oc3c(NC(=O)Nc4c(C)noc4C)cccc3C(=O)N([C@H](C)CO)C[C@@H]2C)cc1,-15.5,-1.0,-1.8
CO[C@@H]1CN(C)C(=O)c2ccc(NC(=O)c3nc4ccccc4s3)cc2OC[C@@H](C)N(Cc2ccncc2)C[C@H]1C,-96.8*,1.1,7.4
Cc1ccc(S(=O)(=O)N(C)C[C@H]2OCCCC[C@H](C)Oc3ccc(NS(=O)(=O)c4ccc(Cl)cc4)cc3C(=O)N([C@H](C)CO)C[C@H]2C)cc1,-67.9,1.6,0.0
C[C@@H]1CN([C@H](C)CO)C(=O)c2cc(NS(C)(=O)=O)ccc2O[C@@H](C)CCCCO[C@H]1CN(C)Cc1ccccc1,20.5,-1.1,0.8
C/C=C/c1ccc([C@H]2[C@@H](CO)N(CC3CCCCC3)[C@@H]2CNC(C)C)cc1,-93.6*,-0.7,nt
C[C@H](CO)N1C[C@H](C)[C@H](CN(C)C(=O)Nc2ccccc2)Oc2ccc(NC(=O)NC3CCCCC3)cc2C1=O,-5.5,-1.8,-1.0
COc1ccccc1-c1ccc2c(c1)O[C@H](CN(C)S(=O)(=O)c1ccc(C)cc1)[C@H](C)CN([C@H](C)CO)S2(=O)=O,-38.9,0.3,-0.3
N#C[C@H]1[C@@H](c2ccc(C#CC3CC3)cc2)[C@H](CO)N1S(=O)(=O)c1ccccc1,-84.6*,0.1,nt
SMILES,Pf Dd2 inh,GASC1 inh,IDH1 mut inh
COc1cccc(CNC(=O)[C@H]2[C@H](CO)[C@H]3Cn4c(cccc4=O)[C@@H]2N3C(=O)C2CCCC2)c1,-81.5*,0.0,nt
C[C@@H]1CCCCO[C@@H](CN(C)CC2CCCCC2)[C@H](C)CN([C@@H](C)CO)C(=O)c2cc(NC(=O)CCCCCC(=O)Nc3ccccc3N)ccc2O1,-81.1*,-0.2,nt
CC(C)CC#Cc1ccc2c(c1)O[C@H](CN(C)C)[C@@H](C)CN([C@H](C)CO)S2(=O)=O,-29.7,20.0,-2.2
CCCNC(=O)Nc1ccc2c(c1)OC[C@H](C)N(C(=O)C1CCOCC1)C[C@H](C)[C@H](OC)CN(C)C2=O,11.0,35.1*,1.9
CNC[C@@H]1Oc2cc(C#Cc3ccc(OC)cc3)ccc2S(=O)(=O)N([C@@H](C)CO)C[C@H]1C,-85.0*,-2.7,-3.8
CO[C@@H]1CN(C)C(=O)c2ccc(NC(=O)c3nc4ccccc4s3)cc2OC[C@H](C)N(Cc2ccncc2)C[C@H]1C,-61.2,2.4,19.1
C[C@@H]1CN([C@@H](C)CO)C(=O)CCCn2nncc2CO[C@H]1CN(C)C(=O)Nc1ccc(F)cc1,-11.8,-1.1,-1.1
CN(C)C(=O)c1cccc(-c2ccccc2[C@@H]2[C@@H](C#N)N(C(=O)C3CCCCC3)[C@@H]2CO)c1,-0.6,-1.6,nt
CN1C(=O)c2cc(NC(=O)Nc3ccc(Cl)cc3)ccc2OC[C@@H]2O[C@@H](CC(=O)NCCN3CCCCC3)CC[C@@H]21,-40.1,1.1,nt
C[C@@H]1CCCCO[C@H](CN(C)S(=O)(=O)c2ccc(Cl)cc2)[C@H](C)CN([C@H](C)CO)C(=O)c2cc(NC(=O)C3CCCCC3)ccc2O1,-84.3*,17.6,1.2
C[C@H](CO)N1C[C@H](C)[C@@H](CN(C)C(=O)Nc2ccc(C(F)(F)F)cc2)Oc2ccc(NC(=O)Nc3cccc4ccccc34)cc2C1=O,-17.6,-3.0,2.0
C[C@@H]1CCCCO[C@H](CN(C)C(=O)Nc2ccc3c(c2)OCO3)[C@H](C)CN([C@H](C)CO)C(=O)c2cc(NC(=O)Cc3ccccc3)ccc2O1,-82.2*,-0.7,1.3
COc1ccc(-c2ccc([C@@H]3[C@H]4CN(C(=O)C5CCCC5)CC(=O)N4[C@H]3CO)cc2)cc1,-66.4,-0.3,nt
O=C(NCc1ccco1)C1CC(c2cccc(Br)c2)=NO1 (stereo not given),nt,nt,-0.2
C[C@@H]1CN([C@H](C)CO)C(=O)c2cc(NC(=O)Nc3ccc(F)cc3)ccc2O[C@@H](C)CCCCO[C@H]1CN(C)S(=O)(=O)c1ccc(Cl)cc1,-72.9,nt,-1.7
C[C@H](CO)N1C[C@H](C)[C@H](CN(C)Cc2ccc(C(=O)O)cc2)Oc2ccc(NC(=O)NC3CCCCC3)cc2CC1=O,13.9,-0.7,4.3
